The test system of one assay is HeLa. The assay can be described thus: Antiproliferative activity against human HeLa cells after 48 hrs by MTT assay. The assay is classed as functional, cell-based. An outline of the steps: (§1)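 KB and HeLa cells were grown in DMEM with 10% heat-inactivated fetal calf serum and penicillin-streptomycin at 37 °C, 5% CO2. Cells were seeded at 5×10³ per well. After 16 h the medium was replaced with medium containing compound diluted from stock. MTT (from a 5 mg/ml 10× stock) was added for 4 h at 37 °C. Crystals were dissolved in DMSO and OD read at 570 nm, 48 h after treatment.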
(In general: Tetrazolium dyes change colour on reduction, which living cells bring about.)

The test system of assay [1] is Klebsiella aerogenes. Nature of the assay: Antibacterial activity against Klebsiella aerogenes at 20 umol/ml after 24 hrs by Kirby-Bauer's disk diffusion assay. The assay is classed as functional. An outline of the steps: (§2)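 Kirby-Bauer disc diffusion. Compounds were dissolved in acetone and serially diluted. Sterile 6 mm discs were soaked in the solutions and dried. 1 ml of bacterial broth culture was spread on Mueller-Hinton agar plates and the discs were placed aseptically. Plates were incubated upright at 37 °C for 24 h and the inhibition zone was measured with a scale.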
A general note: In agar diffusion tests the substance spreads into inoculated agar from a disc or well.

The subject of assay [2] is Micrococcus. The assay can be described thus: Antibacterial activity against Micrococcus at 10 umol/ml after 24 hrs by Kirby-Bauer's disk diffusion assay. Type of assay: functional. In short, it runs like this:
as §2

A further assay deals with KB. Nature of the assay: Antiproliferative activity against human KB cells after 48 hrs by MTT assay. Type of assay: functional, cell-based. In short, it runs like this: as §1
Assay [3] deals with Micrococcus. The assay can be described thus: Antibacterial activity against Micrococcus after 18 hrs by broth microdilution susceptibility test. The assay is classed as functional. In short, it runs like this: (§3)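 Broth microdilution in Mueller-Hinton broth at pH 7.4. Inoculum came from a broth culture grown 4–6 h to log phase. Compound dilutions were […]. Tubes were shaken and incubated at 37 °C for 18 h, then read for turbidity. MIC is the lowest concentration with no turbidity. Each test was run in triplicate and MICs come from at least two repetitions.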
For orientation: Dilution methods test growth across graded concentrations, often in twofold steps.

Assay [4] deals with Staphylococcus saprophyticus. The assay can be described thus: Antibacterial activity against Staphylococcus saprophyticus after 18 hrs by broth microdilution susceptibility test. Type of assay: functional. In short, it runs like this: as §3
Assay [5] deals with Escherichia coli. Nature of the assay: Antibacterial activity against Escherichia coli after 18 hrs by broth microdilution susceptibility test. Type of assay: functional. An outline of the steps:
as §3

Assay [6] relates to Enterobacter cloacae. The assay can be described thus: Antibacterial activity against Enterobacter cloacae after 18 hrs by broth microdilution susceptibility test. Type of assay: functional. In short, it runs like this:
as §3

For assay [7], the system named is Micrococcus. Nature of the assay: Antibacterial activity against Micrococcus at 20 umol/ml after 24 hrs by Kirby-Bauer's disk diffusion assay. The assay is classed as functional. An outline of the steps:
as §2

Assay [8] concerns Klebsiella aerogenes. The assay can be described thus: Antibacterial activity against Klebsiella aerogenes after 18 hrs by broth microdilution susceptibility test. The assay is classed as functional. In short, it runs like this: as §3
The subject of assay [9] is Staphylococcus saprophyticus. Nature of the assay: Antibacterial activity against Staphylococcus saprophyticus at 5 umol/ml after 24 hrs by Kirby-Bauer's disk diffusion assay. Type of assay: functional. An outline of the steps: as §2
Assay [10] concerns Micrococcus. Nature of the assay: Antibacterial activity against Micrococcus at 5 umol/ml after 24 hrs by Kirby-Bauer's disk diffusion assay. The assay is classed as functional. In short, it runs like this: as §2
Assay [11] relates to Staphylococcus saprophyticus. Nature of the assay: Antibacterial activity against Staphylococcus saprophyticus at 20 umol/ml after 24 hrs by Kirby-Bauer's disk diffusion assay. Type of assay: functional. An outline of the steps:
as §2

Assay [12] relates to Enterobacter cloacae. Nature of the assay: Antibacterial activity against Enterobacter cloacae at 20 umol/ml after 24 hrs by Kirby-Bauer's disk diffusion assay. The assay is classed as functional. In short, it runs like this: as §2
The test system of assay [13] is Staphylococcus saprophyticus. Nature of the assay: Antibacterial activity against Staphylococcus saprophyticus at 10 umol/ml after 24 hrs by Kirby-Bauer's disk diffusion assay. Type of assay: functional. An outline of the steps: as §2
For assay [14], the system named is Escherichia coli. Nature of the assay: Antibacterial activity against Escherichia coli at 10 umol/ml after 24 hrs by Kirby-Bauer's disk diffusion assay. The assay is classed as functional. In short, it runs like this: as §2
Assay [15] has as its system Escherichia coli. Nature of the assay: Antibacterial activity against Escherichia coli at 20 umol/ml after 24 hrs by Kirby-Bauer's disk diffusion assay. The assay is classed as functional. In short, it runs like this:
as §2

The subject of assay [16] is Penicillium chrysogenum. The assay can be described thus: Antifungal activity against Penicillium notatum at 20 umol/ml after 48 hrs. Type of assay: functional. An outline of the steps:
(§4)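 Clinical fungal isolates were subcultured on Sabouraud dextrose agar. For the inoculum, cultures were grown on Sabouraud dextrose agar for 48 h at 37 °C. Conidia were dislodged into sterile saline, the suspension was brought to 5 ml, and the microconidia were counted. This suspension was swabbed over Sabouraud dextrose agar plates poured 5 mm deep, and excess was decanted. Sterile 6 mm discs were charged with compound.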

The subject of assay [17] is Candida albicans. Nature of the assay: Antifungal activity against Candida albicans at 20 umol/ml after 48 hrs. Type of assay: functional. In short, it runs like this: as §4
The next assay has as its system Candida parapsilosis. Nature of the assay: Antifungal activity against Candida parapsilosis at 20 umol/ml after 48 hrs. The assay is classed as functional. In short, it runs like this: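 Clinical isolates from diagnosed patients, subcultured on Sabouraud dextrose agar slants at 30 °C for 10–12 days. Inoculum from 48 h SDA cultures at 37 °C, dislodged into sterile saline and brought to 5 ml. Suspension swab-spread on SDA plates poured 5 mm deep, excess decanted. Sterile 6 mm discs charged with compound. Fluconazole reference.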

The test system of assay [18] is Aspergillus fumigatus. The assay can be described thus: Antifungal activity against Aspergillus fumigatus at 10 umol/ml after 48 hrs. Type of assay: functional. In short, it runs like this:
as §4

Assay [19] concerns Aspergillus fumigatus. Nature of the assay: Antifungal activity against Aspergillus fumigatus at 20 umol/ml after 48 hrs. The assay is classed as functional. In short, it runs like this: as §4
Assay [20] relates to Candida albicans. The assay can be described thus: Antifungal activity against Candida albicans at 10 umol/ml after 48 hrs. Type of assay: functional. An outline of the steps:
as §4

The test system of assay [21] is Penicillium chrysogenum. Nature of the assay: Antifungal activity against Penicillium notatum at 10 umol/ml after 48 hrs. The assay is classed as functional. In short, it runs like this:
as §4

The subject of assay [22] is Enterobacter cloacae. The assay can be described thus: Antibacterial activity against Enterobacter cloacae at 10 umol/ml after 24 hrs by Kirby-Bauer's disk diffusion assay. The assay is classed as functional. An outline of the steps:
as §2

Assay [23] deals with Enterobacter cloacae. Nature of the assay: Antibacterial activity against Enterobacter cloacae at 5 umol/ml after 24 hrs by Kirby-Bauer's disk diffusion assay. Type of assay: functional. An outline of the steps:
as §2

The structures appear in SMILES notation. Values after ≈ are worked out from the molar mass of the structure shown. Active and inactive are the calls of the source.

Data on ten molecules can be found in ChEMBL document CHEMBL1156710, “Design, synthesis and characterization of some bioactive conjugates of curcumin with glycine, glutamic acid, valine and demethylenated piperic acid and study of their antimicrobial and antiproliferative properties” (2008).

For the molecule `COc1cc(/C=C/C(=O)CC(=O)/C=C/c2ccc(OC(=O)[C@@H](N)CCC(=O)O)c(OC)c2)ccc1OC(=O)[C@@H](N)CCC(=O)O`, the result in the assay on HeLa and in the assay with KB was Active. Besides, the “inhibition zone (IZ)” value in the assay with Klebsiella aerogenes [1] was 9 mm; with Micrococcus [2], 16 mm; in the assay with Micrococcus [7], 18 mm. The MIC (as a rule, the smallest concentration in the dilution series that meets the test's criterion for growth inhibition) with Micrococcus [3] turned out to be 5 mM (≈ 3130 µg/mL); against Klebsiella aerogenes [8], 20 mM (≈ 12500 µg/mL). Further, the outcome (in assay [4]; in the assay with Escherichia coli [5]; with Enterobacter cloacae [6]) was inactive.

Consider `COc1cc(/C=C/C(=O)CC(=O)/C=C/c2ccc(OC(=O)CN)c(OC)c2)ccc1OC(=O)CN`, for which the “inhibition zone (IZ)” value in assay [9] was 10 mm; in the assay with Micrococcus [10], 10 mm; in assay [11], 14 mm; in the assay on Micrococcus [2], 13 mm; with Enterobacter cloacae [12] it was 12 mm; with Micrococcus [7], 15 mm. For the same molecule, the “inhibition zone (IZ)” value in assay [13] turned out to be 12 mm. The values for the MIC against Micrococcus [3] and against Escherichia coli [5] were 10 mM (≈ 4820 µg/mL) and 20 mM (≈ 9650 µg/mL), respectively. The result (in assay [4]; with Enterobacter cloacae [6]; in the assay with Klebsiella aerogenes [8]) was inactive.

With `O=C(O)/C=C/C=C/c1ccc2c(c1)OCO2` [PIPERIC ACID], in the assay on Klebsiella aerogenes [1], the “inhibition zone (IZ)” value is on record as 8 mm. Further, the outcome (in assay [4]; in the assay with Escherichia coli [5]) was inactive. This molecule had an MIC with Klebsiella aerogenes [8] of 20 mM (≈ 4360 µg/mL).

As for `COc1cc(/C=C/C(=O)CC(=O)/C=C/c2ccc(OC(=O)[C@@H](N)C(C)C)c(OC)c2)ccc1O` [MONOVALINOYL CURCUMIN], the “inhibition zone (IZ)” value in the assay on Klebsiella aerogenes [1] turned out to be 18 mm; in the assay with Escherichia coli [14], 11 mm; with Escherichia coli [15] it was 13 mm; with Micrococcus [10], 19 mm; in the assay with Micrococcus [2], 20 mm; in the assay on Enterobacter cloacae [12] it was 25 mm. Besides, the “inhibition zone (IZ)” value with Micrococcus [7] stood at 26 mm; in the assay on Penicillium chrysogenum [16], 12 mm. For the same molecule, the MIC against Micrococcus [3] worked out at 2.5 mM (≈ 1170 µg/mL); in the assay on Escherichia coli [5] it was 10 mM (≈ 4680 µg/mL); in the assay with Enterobacter cloacae [6] it was 2.5 mM (≈ 1170 µg/mL); against Klebsiella aerogenes [8], 5 mM (≈ 2340 µg/mL). The outcome in assay [4] was inactive.

Consider `COc1cc(/C=C/C(=O)CC(=O)/C=C/c2ccc(OC(=O)[C@@H](N)C(C)C)c(OC)c2)ccc1OC(=O)[C@@H](N)C(C)C`, for which the “inhibition zone (IZ)” value with Escherichia coli [15] was determined as 20 mm; in assay [11] it was 14 mm; in the assay on Micrococcus [2], 13 mm; in the assay with Enterobacter cloacae [12], 20 mm; in the assay on Micrococcus [7] it was 16 mm; in assay [13] it was 12 mm. In addition, the MIC came to 10 mM (≈ 5670 µg/mL) in the assay with Micrococcus [3], 10 mM (≈ 5670 µg/mL) in [4], 5 mM (≈ 2830 µg/mL) with Escherichia coli [5] and 5 mM (≈ 2830 µg/mL) in the assay with Enterobacter cloacae [6]. For the same molecule, the outcome in the assay on Klebsiella aerogenes [8] was inactive.

Consider `O=C(O)/C=C/C=C/c1ccc(O)c(O)c1` [DEMETHYLENATED PIPERIC ACID], for which the “inhibition zone (IZ)” value is given as 10 mm in assay [11], 18 mm in the assay on Enterobacter cloacae [12], 15 mm in the assay on Micrococcus [7] and 16 mm with Candida albicans [17]. Moreover, the MIC came to 10 mM (≈ 2060 µg/mL) against Micrococcus [3], 20 mM (≈ 4120 µg/mL) in [4] and 10 mM (≈ 2060 µg/mL) in the assay with Enterobacter cloacae [6]. The result in the assay on Escherichia coli [5] and with Klebsiella aerogenes [8] was inactive.

Regarding `COc1cc(/C=C/C(=O)CC(=O)/C=C/c2ccc(O)c(OC)c2)ccc1O` [CURCUMIN], the figures for the “inhibition zone (IZ)” value with Escherichia coli [15] and in the assay with Candida albicans [17] were 10 mm and 15 mm, respectively. For the same molecule, the MIC against Escherichia coli [5] was determined as 20 mM (≈ 7370 µg/mL). The result with Klebsiella aerogenes [8] was inactive.

For the molecule `OC(Cn1cncn1)(Cn1cncn1)c1ccc(F)cc1F` [FLUCONAZOLE], the “inhibition zone (IZ)” value with Candida parapsilosis is on record as 20 mm; in the assay on Candida albicans [17], 29 mm.

Regarding `COc1cc(/C=C/C(=O)CC(=O)/C=C/c2ccc(OC(=O)CN)c(OC)c2)ccc1O` [MONOGLYCINOYL CURCUMIN], the “inhibition zone (IZ)” value with Aspergillus fumigatus [18] was 20 mm; in the assay with Aspergillus fumigatus [19], 25 mm; in the assay with Klebsiella aerogenes [1], 18 mm; with Escherichia coli [15] it was 12 mm; with Candida parapsilosis, 14 mm; with Candida albicans [20], 18 mm. For the same molecule, the “inhibition zone (IZ)” value is on record as 16 mm in the assay on Penicillium chrysogenum [21], 20 mm in the assay on Candida albicans [17] and 20 mm in the assay on Penicillium chrysogenum [16]. The outcome (in the assay on Micrococcus [3]; in assay [4]; in the assay with Enterobacter cloacae [6]) was inactive. Moreover, the values for the MIC in the assay on Escherichia coli [5] and against Klebsiella aerogenes [8] were 20 mM (≈ 8510 µg/mL) and 5 mM (≈ 2130 µg/mL), respectively.

Regarding `COc1cc(/C=C/C(=O)CC(=O)/C=C/c2ccc(OC(=O)/C=C/C=C/c3ccc(O)c(O)c3)c(OC)c2)ccc1OC(=O)/C=C/C=C/c1ccc(O)c(O)c1`, the “inhibition zone (IZ)” value worked out at 11 mm in the assay with Klebsiella aerogenes [1]; 16 mm in the assay with Escherichia coli [15]; 10 mm in assay [11]; 12 mm with Micrococcus [2]; 14 mm with Enterobacter cloacae [22]; 18 mm with Enterobacter cloacae [12]. Moreover, the “inhibition zone (IZ)” value with Micrococcus [7] came to 16 mm; in the assay on Enterobacter cloacae [23], 12 mm; with Candida albicans [17], 16 mm. For the same molecule, the MIC came out at 10 mM (≈ 7450 µg/mL) against Micrococcus [3]; 20 mM (≈ 14900 µg/mL) in [4]; 10 mM (≈ 7450 µg/mL) in the assay with Escherichia coli [5]; 5 mM (≈ 3720 µg/mL) against Enterobacter cloacae [6]; 20 mM (≈ 14900 µg/mL) with Klebsiella aerogenes [8].
